Consider four molecules from ChEMBL document CHEMBL1158458, “Virtual screening approach for the identification of new Rac1 inhibitors” (J Med Chem, 2009).

pIC50: −log10 of the molar value. Activity calls are given as the source filed them. No cut-off for these calls is given here.

Test [1] has as its target Cell division control protein 42 homolog (Homo sapiens) (UniProt P60953). Briefly: Inhibition of Cdc42.
Test [2] has as its target Ras-related C3 botulinum toxin substrate 1 (Mus musculus) (UniProt P63001). Briefly: Inhibition of PDGF-BB-stimulated Rac1-mediated cellular events in mouse 3T3 cells assessed as induction of membrane ruffling formation at 25 uM after 48 hrs by fluorescent microscopy. In kind it is cell-based. Conditions: NIH3T3. In outline: (§1)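 Serum-starved 3T3 cells were treated with compound at 25 μM and stimulated with PDGF-BB. Lamellipodia and membrane ruffle formation at the cell edges were then scored, together with cytoskeletal rearrangement.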

The target in test [3] is Transforming protein RhoA (Homo sapiens) (UniProt P61586). Briefly: Inhibition of PDGF-BB-stimulated RhoA activity in human aortic smooth muscle cells assessed as reduction in ratio of RhoAGTP/RhoA levels at 25 uM after 4 hrs by pull-down assay. In outline: (§2)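 Cultured human aortic SMCs exposed to compound at 25 μM for 4 h, then stimulated with PDGF-BB (final 10 ng/mL) for 2 min. Active GTPase (Cdc42-GTP for line 2, RhoA-GTP for line 3) isolated by pull-down and expressed as the GTP-bound/total protein ratio. The Rac1 pull-down was run under the same conditions.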

The target of test [4] is Ras-related C3 botulinum toxin substrate 1 (Mus musculus) (UniProt P63001). As to the kind of experiment: Inhibition of PDGF-BB-stimulated Rac1-mediated cellular events in mouse 3T3 cells assessed as induction of membrane lamillipodia at 25 uM after 48 hrs by fluorescent microscopy. It is filed as cell-based. The following applies: NIH3T3. The essentials:
as §1

In test [5] the target is Cell division control protein 42 homolog (Homo sapiens) (UniProt P60953). As to the kind of experiment: Inhibition of PDGF-BB-stimulated Cdc42 activity in human aortic smooth muscle cells assessed as reduction in ratio of Cdc42GTP/Cdc42 levels at 25 uM after 4 hrs by pull-down assay. The essentials: as §2
The target of test [6] is Ras-related C3 botulinum toxin substrate 1 (Homo sapiens, UniProt P63000). As to the kind of experiment: Inhibition of PDGF-BB-stimulated Rac1 activity in human aortic smooth muscle cells assessed as reduction of Rac1GTP level after 4 hrs by G-LISA.

Chain of Cell division control protein 42 homolog (Homo sapiens) (P60953 whole entry, looked up): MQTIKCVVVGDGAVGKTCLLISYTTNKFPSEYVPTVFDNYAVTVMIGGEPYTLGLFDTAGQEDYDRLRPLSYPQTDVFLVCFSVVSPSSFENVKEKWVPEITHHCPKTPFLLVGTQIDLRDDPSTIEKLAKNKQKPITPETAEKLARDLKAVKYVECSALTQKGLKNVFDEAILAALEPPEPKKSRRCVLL
Chain of Transforming protein RhoA (Homo sapiens) (P61586 whole entry): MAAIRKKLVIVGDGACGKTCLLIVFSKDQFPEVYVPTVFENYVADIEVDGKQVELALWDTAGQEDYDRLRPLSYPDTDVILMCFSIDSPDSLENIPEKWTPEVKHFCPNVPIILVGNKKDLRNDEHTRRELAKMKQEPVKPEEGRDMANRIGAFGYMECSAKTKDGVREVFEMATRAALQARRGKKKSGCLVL

As for `COc1ccc(NC(=O)c2n[nH]c3ccccc23)cc1S(=O)(=O)N1CCCCC1`, the outcome in test [1], in test [2] and in test [4] was Active. For the same molecule, the outcome in test [3] was inactive. Moreover, in test [5], the Percent reduction in Cdc42-GTP/total Cdc42 ratio is less than 25%.
`COc1cc2c(C#N)c(N3CCN(c4ccccc4OC)CC3)nc(N)c2c(N)n1`: in test [1], the result was Active. In test [3], the result was inactive. The Percent reduction in Cdc42-GTP/total Cdc42 ratio in test [5] was less than 25%. Besides, in test [6], the pIC50 is 4.34.
Regarding `CC(OC(=O)c1ccc2ccccc2c1O)C(=O)Nc1ccc(N2CCOCC2)cc1` (stereo not given), the result in test [1] was Active. Moreover, in test [3], the outcome was inactive. Further, the Percent reduction in Cdc42-GTP/total Cdc42 ratio in test [5] is less than 25%.
The corresponding values for `O=C(CNc1ccc(F)c([N+](=O)[O-])c1)Nc1ccc(N2CCOCC2)cc1` are “Active”, “inactive” and less than 25%.
